≈ marks a conversion by molar mass, not a printed value.
Legend:
[1] = WHO-TDR: Cytotoxicity; format: toxicity, cell-based; settings: human, MRC5 cells
Plasmodium falciparum K1 = assay: WHO-TDR: Malaria; format: functional, organism-based, Homo sapiens; settings: Erythrocyte
Method in brief: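 Whole-organism screen of a 10,000-compound diverse library from Life Chemicals, filtered for drug-likeness and reactive groups, against intra-erythrocytic Plasmodium falciparum K1 strain in human red blood cells. The assay followed previously published standard procedures, with a reference drug as positive control. Antiplasmodial potency is reported as IC50.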

Brugia malayi = assay: WHO-TDR: Lymphatic Filariasis; format: functional; set-up: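 tested at 10 µM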
Method in brief: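 In a whole-organism assay, Brugia malayi microfilariae were screened against a diverse Life Chemicals library that had been filtered for drug-likeness and reactive groups. That library comprised 10,000 compounds. Activity is expressed as percent inhibition and as IC50.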

Leishmania infantum = assay: WHO-TDR: Leishmaniasis; format: functional, organism-based, Mus musculus; settings: Macrophage
Method in brief: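 Whole-organism screen of a 10,000-compound diverse library from Life Chemicals, filtered for drug-likeness and reactive groups, against intracellular amastigotes of Leishmania infantum MHOM/MA(BE)/67 in murine peritoneal macrophage host cells. The assay followed previously published standard procedures, with a reference drug as positive control. Antiparasitic potency is reported as IC50.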

Trypanosoma cruzi = assay: WHO-TDR: Chagas disease; format: functional, organism-based, Homo sapiens; settings: MRC5
Method in brief: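 Intracellular amastigotes of the Trypanosoma cruzi Tulahuen CL2 beta-galactosidase strain, grown in MRC-5SV2 human lung fibroblast host cells, were tested in a whole-organism screen. The compounds came from a 10,000-member diverse Life Chemicals library that had been filtered for drug-likeness and reactive groups. Previously published standard procedures were followed, with a reference drug as positive control, and potency is reported as IC50.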

[2] = test system: Trypanosoma brucei brucei; assay: WHO-TDR: Human African Trypanosomiasis (HAT); format: functional, organism-based; settings: Squib-427
Method in brief: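 Whole-organism screen of a 10,000-compound diverse library from Life Chemicals, filtered for drug-likeness and reactive groups, against bloodstream forms of Trypanosoma brucei Squib 427 strain. The assay followed previously published standard procedures, with reference drugs as positive controls. Antiparasitic potency is reported as IC50.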

Onchocerca ochengi = assay: WHO-TDR: Onchocerciasis; format: functional; set-up: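 at 12.5 µM on microfilariae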
Method in brief: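 Microfilariae of Onchocerca ochengi or Onchocerca lienalis, animal pathogens standing in for the human parasite, were exposed to compounds in a whole-organism screen. The compounds came from a 10,000-compound diverse Life Chemicals library filtered for drug-likeness and reactive groups. Results are expressed as percent inhibition and IC50.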

Schistosoma mansoni = assay: WHO-TDR: Schistosomiasis; format: functional; set-up: concentration or dose not given beside the values
Method in brief: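 In this whole-organism assay, larval and/or adult worms of Schistosoma mansoni (Puerto Rican strain) were exposed to compounds from a diverse Life Chemicals library of 10,000 members. A reference drug served as positive control. Activity is stated as percent inhibition and IC50.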

For `c1ccc2c(c1)CCN(c1ncnc3[nH]ncc13)C2`, the IC50 [1] was > 7.54 µg/mL, the IC50 (Plasmodium falciparum K1) was > 7.54 µg/mL and the “% Inhibition” value (Brugia malayi) was 0%. For the same molecule, the IC50 (Leishmania infantum) was > 7.54 µg/mL, the IC50 (Trypanosoma cruzi) was > 7.54 µg/mL and the IC50 [2] was > 7.54 µg/mL. The “% Inhibition” value (Onchocerca ochengi) was 100%.

With `FC(F)Sc1ccc(Nc2ncnc3[nH]ncc23)cc1` the IC50 [1] was > 8.8 µg/mL, the IC50 (Plasmodium falciparum K1) was > 8.8 µg/mL and the “% Inhibition” value (Brugia malayi) was 0%. The IC50 (Leishmania infantum) was > 8.8 µg/mL, the IC50 (Trypanosoma cruzi) was > 8.8 µg/mL and the IC50 [2] was > 8.8 µg/mL. For the same molecule, the “% Inhibition” value (Onchocerca ochengi) was 100%.

With `COc1ccc(S(=O)(=O)Nc2cc(C)nn2C2CCS(=O)(=O)C2)cc1C` (configuration not stated) the IC50 [1] was > 12 µg/mL, the IC50 (Plasmodium falciparum K1) was > 12 µg/mL and the “% Inhibition” value (Brugia malayi) was 0%. The IC50 (Leishmania infantum) was > 12 µg/mL, the IC50 (Trypanosoma cruzi) was > 12 µg/mL and the IC50 [2] was > 12 µg/mL. For the same molecule, the “% Inhibition” value (Onchocerca ochengi) was 100%.

For `COc1ccc(-c2cn3c(CCC(=O)Nc4ccccc4SC)csc3n2)cc1`, the IC50 [1] was > 12.7 µg/mL, the IC50 (Plasmodium falciparum K1) was > 12.7 µg/mL and the “% Inhibition” value (Brugia malayi) was 20%. For the same molecule, the IC50 (Leishmania infantum) was > 12.7 µg/mL, the IC50 (Trypanosoma cruzi) was 5.77 µg/mL (≈ 13.6 µM) and the IC50 [2] was 4.22 µg/mL (≈ 9.95 µM). The “% Inhibition” value (Onchocerca ochengi) was 100%.

In the case of `O=C(Nc1nnc(-c2cccnc2)o1)c1cccc(C(F)(F)F)c1`, the IC50 [1] is reported as 2.99 µg/mL (≈ 8.96 µM), the IC50 (Plasmodium falciparum K1) is reported as > 10 µg/mL and the “% Inhibition” value (Brugia malayi) is reported as 25%. The IC50 (Leishmania infantum) was 3.25 µg/mL (≈ 9.71 µM), the IC50 (Trypanosoma cruzi) was 0.317 µg/mL (≈ 0.948 µM) and the IC50 [2] was 3.38 µg/mL (≈ 10.1 µM). For the same molecule, the “% Inhibition” value (Schistosoma mansoni) was 0%.

With `Cc1cc2cc(CNC(=O)c3ccccc3F)ccc2n1C` the IC50 [1] was > 8.89 µg/mL, the IC50 (Plasmodium falciparum K1) was > 8.89 µg/mL and the “% Inhibition” value (Brugia malayi) was 0%. The IC50 (Leishmania infantum) was > 8.89 µg/mL, the IC50 (Trypanosoma cruzi) was 0.181 µg/mL (≈ 0.609 µM) and the IC50 [2] was > 8.89 µg/mL. For the same molecule, the “% Inhibition” value (Schistosoma mansoni) was 0%.

With `CCOc1ccccc1C(=O)NCc1ccc2c(c1)cc(C)n2C` the IC50 [1] was 4.26 µg/mL (≈ 13.2 µM), the IC50 (Plasmodium falciparum K1) was 4.49 µg/mL (≈ 13.9 µM) and the “% Inhibition” value (Brugia malayi) was 0%. The IC50 (Leishmania infantum) was > 9.67 µg/mL, the IC50 (Trypanosoma cruzi) was 0.057 µg/mL (≈ 0.177 µM) and the IC50 [2] was 0.163 µg/mL (≈ 0.506 µM). For the same molecule, the “% Inhibition” value (Schistosoma mansoni) was 0%.

In the case of `Cc1cc2cc(CNC(=O)c3ccccc3Br)ccc2n1C`, the IC50 [1] is reported as > 10.7 µg/mL, the IC50 (Plasmodium falciparum K1) is reported as > 10.7 µg/mL and the “% Inhibition” value (Brugia malayi) is reported as 0%. The IC50 (Leishmania infantum) was > 10.7 µg/mL, the IC50 (Trypanosoma cruzi) was 0.487 µg/mL (≈ 1.36 µM) and the IC50 [2] was 3.39 µg/mL (≈ 9.49 µM). For the same molecule, the “% Inhibition” value (Schistosoma mansoni) was 0%.

For `O=C(Nc1nnc(C2COc3ccccc3O2)o1)c1ccc(F)cc1` (configuration not stated), the IC50 [1] was > 10.2 µg/mL, the IC50 (Plasmodium falciparum K1) was > 10.2 µg/mL and the “% Inhibition” value (Brugia malayi) was 25%. For the same molecule, the IC50 (Leishmania infantum) was > 10.2 µg/mL, the IC50 (Trypanosoma cruzi) was 0.289 µg/mL (≈ 0.847 µM) and the IC50 [2] was > 10.9 µg/mL. The “% Inhibition” value (Schistosoma mansoni) was 0%.

In the case of `O=C(Nc1nnc(-c2ccc3c(c2)OCCO3)o1)c1cc(-c2ccccc2)nc2ccccc12`, the IC50 [1] is reported as 4.33 µg/mL (≈ 9.6 µM), the IC50 (Plasmodium falciparum K1) is reported as > 13.5 µg/mL and the “% Inhibition” value (Brugia malayi) is reported as 70%. The IC50 (Leishmania infantum) was 4.37 µg/mL (≈ 9.71 µM), the IC50 (Trypanosoma cruzi) was 0.434 µg/mL (≈ 0.963 µM) and the IC50 [2] was 4.27 µg/mL (≈ 9.49 µM). For the same molecule, the “% Inhibition” value (Schistosoma mansoni) was 0%.

In the case of `COc1cccc2sc(Nc3nc4ccc(NC(C)=O)cc4s3)nc12`, the IC50 [1] is reported as > 11.1 µg/mL, the IC50 (Plasmodium falciparum K1) is reported as > 11.1 µg/mL and the “% Inhibition” value (Brugia malayi) is reported as 90%. The IC50 (Leishmania infantum) was > 11.1 µg/mL, the IC50 (Trypanosoma cruzi) was 0.388 µg/mL (≈ 1.05 µM) and the IC50 [2] was 2.97 µg/mL (≈ 8.01 µM). The “% Inhibition” value (Schistosoma mansoni) was 0%.

In the case of `Cc1c(C(=O)N2CCC(C)CC2)sc2nc(-c3ccc(F)cc3)cn12`, the IC50 [1] is reported as > 10.7 µg/mL, the IC50 (Plasmodium falciparum K1) is reported as > 10.7 µg/mL and the “% Inhibition” value (Brugia malayi) is reported as 0%. For the same molecule, the IC50 (Leishmania infantum) was > 10.7 µg/mL, the IC50 (Trypanosoma cruzi) was > 10.7 µg/mL and the IC50 [2] was 0.422 µg/mL (≈ 1.18 µM). For the same molecule, the “% Inhibition” value (Schistosoma mansoni) was 0%.

For `CCCCCOc1cccc(C(=O)Nc2nnc(-c3ccco3)o2)c1`, the IC50 [1] was 5.71 µg/mL (≈ 16.7 µM), the IC50 (Plasmodium falciparum K1) was > 10.2 µg/mL and the “% Inhibition” value (Brugia malayi) was 25%. For the same molecule, the IC50 (Leishmania infantum) was 3.28 µg/mL (≈ 9.6 µM), the IC50 (Trypanosoma cruzi) was 0.368 µg/mL (≈ 1.08 µM) and the IC50 [2] was 3.29 µg/mL (≈ 9.63 µM). For the same molecule, the “% Inhibition” value (Schistosoma mansoni) was 0%.

With `Cc1cc2cc(CNC(=O)CC(c3ccccc3)c3ccccc3)ccc2[nH]1` the IC50 [1] was > 11.1 µg/mL, the IC50 (Plasmodium falciparum K1) was > 11.1 µg/mL and the “% Inhibition” value (Brugia malayi) was 0%. The IC50 (Leishmania infantum) was > 11.1 µg/mL, the IC50 (Trypanosoma cruzi) was 0.391 µg/mL (≈ 1.06 µM) and the IC50 [2] was 3.37 µg/mL (≈ 9.14 µM). The “% Inhibition” value (Schistosoma mansoni) was 0%.

In the case of `CCOC(=O)Cn1/c(=N/C(=O)CSC(C)=O)sc2ccccc21`, the IC50 [1] is reported as > 10.6 µg/mL, the IC50 (Plasmodium falciparum K1) is reported as > 10.6 µg/mL and the “% Inhibition” value (Brugia malayi) is reported as 0%. For the same molecule, the IC50 (Leishmania infantum) was > 10.6 µg/mL, the IC50 (Trypanosoma cruzi) was > 10.6 µg/mL and the IC50 [2] was 0.342 µg/mL (≈ 0.97 µM). The “% Inhibition” value (Schistosoma mansoni) was 0%.

In the case of `Cc1cc2cc(CCNC(=O)C3c4ccccc4Oc4ccccc43)c(O)nc2cc1C`, the IC50 [1] is reported as > 12.7 µg/mL, the IC50 (Plasmodium falciparum K1) is reported as > 12.7 µg/mL and the “% Inhibition” value (Brugia malayi) is reported as 0%. For the same molecule, the IC50 (Leishmania infantum) was 0.412 µg/mL (≈ 0.971 µM), the IC50 (Trypanosoma cruzi) was > 12.7 µg/mL and the IC50 [2] was > 12.7 µg/mL. For the same molecule, the “% Inhibition” value (Schistosoma mansoni) was 0%.
